A selection: hits, their analogues and other compounds. The true share with any hit is near 2.3%.
PLC-gamma1 inh – inhibitors of human phospholipase C gamma1; inhibition, % at 12.2 µM; 370,000 tested, 0.84% active; AID 720700; purified PLC-gamma1, fluorogenic substrate, fluorescence; in the data active = inhibition above about 9.5%
Tb MetRS inh – blocks T. brucei methionyl-tRNA synthetase activity; purified T. brucei MetRS, ATP depletion, Kinase-Glo luminescence; inhibition, % at 11.9 µM; 360,000 tested, 0.4% active;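 active = inhibition above a per-plate cutoff of the control wells' mean inhibition plus 3 SD, cut at about 5.5% in these data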;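 note: 0% = DMSO wells median and 100% = median of wells with control inhibitor compound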
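Material: T. brucei methionyl-tRNA synthetase, purified; reagent: substrates ATP, L-methionine and bulk Escherichia coli tRNA; dosing: 11.9 µM single point; timing: 15 min plus 2 h at 25 °C; detection: luminescence of leftover ATP; evaluation: % inhibition; control set: DMSO-only wells as low control; replicates: singlicate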
PLCb3 inh – PLC-beta3 (human) inhibition, primary screen; Q01970; Purified PLC-beta3, fluorogenic substrate, fluorescence; inhibition, % at 12.2 µM; 370,000 tested, 0.18% active; AID 720704; in the data active = inhibition above about 11%;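 note: 0% = median of compound wells on plate and 100% = full blocker control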
Target sequence (Q01970 whole entry, looked up): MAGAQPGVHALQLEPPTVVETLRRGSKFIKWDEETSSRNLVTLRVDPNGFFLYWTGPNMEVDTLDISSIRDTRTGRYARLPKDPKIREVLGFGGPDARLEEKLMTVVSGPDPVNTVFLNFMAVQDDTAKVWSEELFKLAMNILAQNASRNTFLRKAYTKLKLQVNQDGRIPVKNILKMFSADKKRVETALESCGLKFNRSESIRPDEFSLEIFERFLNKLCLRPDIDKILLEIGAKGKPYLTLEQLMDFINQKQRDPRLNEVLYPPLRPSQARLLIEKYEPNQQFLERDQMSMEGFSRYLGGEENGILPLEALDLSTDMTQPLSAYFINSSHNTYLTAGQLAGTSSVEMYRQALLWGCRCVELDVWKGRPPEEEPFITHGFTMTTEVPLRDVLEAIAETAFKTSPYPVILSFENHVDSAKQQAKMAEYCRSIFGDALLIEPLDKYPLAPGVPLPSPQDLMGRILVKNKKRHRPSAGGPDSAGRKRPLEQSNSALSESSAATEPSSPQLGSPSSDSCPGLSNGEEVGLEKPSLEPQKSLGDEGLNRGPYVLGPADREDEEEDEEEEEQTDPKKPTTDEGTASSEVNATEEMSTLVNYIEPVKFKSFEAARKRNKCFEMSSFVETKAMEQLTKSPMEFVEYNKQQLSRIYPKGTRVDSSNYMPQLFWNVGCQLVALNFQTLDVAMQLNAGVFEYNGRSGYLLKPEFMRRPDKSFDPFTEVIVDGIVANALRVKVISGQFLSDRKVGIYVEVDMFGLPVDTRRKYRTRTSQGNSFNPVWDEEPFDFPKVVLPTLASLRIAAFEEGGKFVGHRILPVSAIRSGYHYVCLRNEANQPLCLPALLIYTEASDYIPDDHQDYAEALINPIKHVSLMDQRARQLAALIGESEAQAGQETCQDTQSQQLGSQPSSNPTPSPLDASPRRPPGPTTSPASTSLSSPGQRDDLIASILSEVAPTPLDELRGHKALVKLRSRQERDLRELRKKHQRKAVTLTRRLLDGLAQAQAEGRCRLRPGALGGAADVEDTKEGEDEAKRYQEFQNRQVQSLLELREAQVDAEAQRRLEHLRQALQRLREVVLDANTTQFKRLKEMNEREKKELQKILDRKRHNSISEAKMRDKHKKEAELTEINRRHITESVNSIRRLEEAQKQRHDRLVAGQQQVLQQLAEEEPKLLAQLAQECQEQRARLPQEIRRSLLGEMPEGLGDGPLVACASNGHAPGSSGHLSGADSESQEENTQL
ADAM10 inh – inhibitors of human ADAM10. O14672. recombinant ADAM10, EDANS/DABCYL FRET peptide cleavage, 3 h. inhibition, % at 7 µM. 370,000 tested, 0.62% active. AID 720582;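 active = inhibition above a per-campaign cutoff equal to the mean of compounds falling between control-based bounds plus 3 SD, cut at about 20% in these data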;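 note: 0% = DMSO wells while the 100% control is not disclosed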
ADAM17 inh – inhibitors of human ADAM17; recombinant ADAM17, EDANS/DABCYL FRET peptide cleavage; inhibition, % at 6.95 µM; 370,000 tested, 0.83% active; AID 720648;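 active = inhibition above the mean of compounds lying between control limits plus 3 SD, set per campaign, cut at about 8.5% in these data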;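 note: 0% = DMSO-only wells as the low control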
ADAM10 confirm – human ADAM10 inhibition, confirmation | shares compounds with ADAM10 inh | 2,100 tested, 1% active | ADAM10 QFRET peptide cleavage, EDANS fluorescence | AID 743208 | inhibition, % at 6.95 µM;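 active = inhibition above about 20% chosen separately for each screening run, limit read from the data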;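 note: 0% = DMSO wells and 100% = marimastat wells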
ADAM17 counter – inhibits human ADAM17 in ADAM10 exosite counter-screen | shares compounds with ADAM10 inh | ADAM17 QFRET peptide cleavage, EDANS fluorescence | inhibition, % at 6.95 µM | 2,100 tested, 0.5% active;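 active = mean triplicate inhibition above the solvent-only control wells' mean plus 3 SD, cut at about 12% in these data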;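 note: 0% = DMSO wells and 100% = marimastat wells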
An asterisk follows results filed as active; . = no result shown.

SMILES | PLC-gamma1 inh | Tb MetRS inh | PLCb3 inh | ADAM10 inh | ADAM17 inh | ADAM10 confirm | ADAM17 counter
S=c1[nH]nc(CSc2nc3ccccc3s2)o1 | -3 | 0 | -5 | 25* | 6 | -3 | 0
O=C(Nc1nc(-c2ccccc2)cs1)c1ccccc1NS(=O)(=O)c1ccc(F)cc1 | -169 | 0 | -212 | -204 | -102 | . | .
Cc1ccc(C(=O)Nc2ccccc2Oc2ccccc2)cc1[N+](=O)[O-] | 7 | 0 | -14 | 22* | 5 | 4 | 0
S=c1nc(COc2ccccc2)[nH]c2ccccc12 | -1 | 0 | -13 | 4 | 2 | . | .
COc1cccc(NC(=S)NNC(=O)c2ccccc2OC(F)F)c1 | 9 | -1 | 1 | 21* | 7 | 1 | 0
Cc1cccc(C(=O)NC(=S)N2CCN(C(=S)NC(=O)c3cccc(C)c3)CC2)c1 | -8 | -1 | 3 | 24* | 3 | 1 | 0
OC(c1ccc(F)c(F)c1)c1nc(-c2ccc(Cl)cc2)cs1 (configuration not stated) | 0 | 0 | -3 | 20* | 7 | 4 | 1
O=C(NC(C(=O)N/N=C/c1cccc2ccccc12)c1n[nH]c(=O)c2ccccc12)c1ccccc1 (configuration not stated) | 3 | -1 | 0 | 22* | 7 | 19 | 6
CCOc1cccc(NC(=O)C2CC(=O)N(C)C(=Nc3cccc(F)c3)S2)c1 (configuration not stated) | 1 | 0 | 5 | 21* | 6 | 4 | 1
Cc1ccc(C)c(OCc2cc(C(=O)NC(c3ccccn3)C(F)(F)F)no2)c1 (configuration not stated) | -1 | 0 | -9 | 21* | 6 | 4 | 2
Cc1ccc(NC(=O)c2cc(-c3ccc(F)cc3)on2)cc1C | 3 | 0 | -3 | -1 | -3 | . | .
N#C/C(=N\Nc1cccc(Cl)c1)C(=O)c1ccccc1 | 3 | 0 | 0 | 20* | 8 | -1 | -1
O=C(N/N=C/c1cn(-c2cccs2)nc1-c1ccccc1)c1ccccc1Cl | -8 | 0 | -14 | 20* | 8 | 14 | 5
COc1ccc(C(=O)COC(=O)c2cc(=O)c3ccccc3o2)cc1 | 4 | 0 | 3 | -5 | -5 | . | .
Cc1ccc(SCCC(=O)OCC(=O)Nc2ccc(C(N)=O)cc2)cc1 | 2 | 1 | -6 | 95* | -4 | 0 | 0
COc1ccc(CNC(=O)c2cccc(S(=O)(=O)N3CCN(c4ccc(F)cc4)CC3)c2)cc1 | 1 | 0 | -5 | 22* | 8 | 6 | 2
CCOC(=O)c1c(N)sc(C(O)(C(F)(F)F)C(F)(F)F)c1-c1ccc(F)cc1 | 0 | 0 | -4 | 24* | 11* | 6 | 2
Cc1ccc(C2(c3ccc(C)cc3)CC2C(=O)Nc2ccc([N+](=O)[O-])cc2O)cc1 (configuration not stated) | 9 | -1 | 12* | 42* | 19* | 11 | 4
Cc1cc(N2CCCC2)ccc1/C=C1\NC(=S)N(C)C1=O | -28 | 0 | -34 | 25* | 4 | 2 | 0
CC1Cc2c([nH]c3ccccc23)C(=O)N1 (configuration not stated) | -11 | 0 | -16 | -53 | -20 | . | .
CC(=O)Nc1ccc2c(c1)nc1n2CCOC1 | -1 | 0 | 4 | 84* | -1 | 1 | 0
COc1ccc(/C=C2\SC(N3CCCCC3)=NC2=O)cc1 | 5 | 0 | -6 | 4 | 2 | . | .
O=c1[nH]c(C2CCN(S(=O)(=O)c3ccc(F)cc3)CC2)nc2c1nnn2Cc1ccc2c(c1)OCCO2 | 7 | 0 | -9 | 23* | 1 | 2 | 1
COc1ccc2c(c1)[C@]1(C(=O)N2C)C2=C(CCCC2=O)Oc2cc(C)oc(=O)c21 | 5 | . | 4 | 2 | -1 | . | .
CC(C)C(=O)Nc1cccc(COc2cccc(CN(Cc3ccccc3)C(=O)OC(C)(C)C)c2)c1 | 1 | 0 | 0 | -1 | 4 | . | .
SMILES | PLC-gamma1 inh | Tb MetRS inh | PLCb3 inh | ADAM10 inh | ADAM17 inh | ADAM10 confirm | ADAM17 counter
CCOC(=O)c1cnc(SC)nc1Sc1cc(Cl)ccc1Cl | 1 | 0 | 1 | 5 | -4 | . | .
CC(C)(C)c1ccc(S(=O)(=O)Nc2noc3ccccc23)cc1 | -2 | 0 | -12 | -3 | -4 | . | .
COc1ccccc1CCCNC(=O)C1CCC(=O)N(CCCN2CCCC2=O)C1 (configuration not stated) | 2 | -1 | -7 | -8 | -7 | . | .
Clc1cccc(CNc2ccn3nc(-c4cccc(Cl)c4)cc3n2)c1 | -57 | 0 | -85 | -95 | -27 | . | .
Oc1ccc(Cl)c(CN2CCN(c3ncc(Cc4ccccc4)cn3)CC2)c1 | 5 | -1 | 3 | 25* | 14* | 5 | 3
COC(=O)[C@]12C[C@H](CC(=O)N3CCCCC3)C(=O)N(Cc3cccc4ccccc34)C1=C[C@H](C1CCCC1)O[C@@H]2C | 2 | . | 2 | 9 | 4 | . | .
C[C@H]1CNC(=O)c2c(C(=O)Nc3ccc(CNC(=O)OC(C)(C)C)cc3)ncn21 | -1 | 0 | -3 | -8 | 2 | . | .
COc1cccc(S(=O)(=O)N(C)C[C@@H]2Oc3cc(C#CCN(C)C)ccc3S(=O)(=O)N([C@H](C)CO)C[C@@H]2C)c1 | 0 | -1 | -5 | -16 | 0 | . | .
CN(C(=O)c1cncc(Br)c1)c1c(N)n(Cc2ccccc2)c(=O)[nH]c1=O | 4 | -1 | -2 | 82* | -1 | 1 | 0
COC(=O)[C@]12C[C@H](CC(=O)NCCC(C)C)C(=O)N(Cc3cccc4ccccc34)C1=C[C@H](C1CCCC1)O[C@@H]2C | 2 | . | 3 | 16 | 5 | . | .
Cc1ccc(/C(N)=N/OC(=O)CN(C)S(=O)(=O)c2ccc(C)cc2)cc1 | 0 | 0 | -9 | 9 | 0 | . | .
Cc1ccccc1OCc1n[nH]c(=S)n1-c1cccc(Cl)c1 | -1 | -2 | -7 | 18 | 3 | . | .
Cc1cnn(CCC(=O)NNC(=S)Nc2ccc(F)cc2)c1 | 4 | -1 | 1 | 20* | 7 | 1 | 2
C[C@@H]1C=CCCO[C@]12C(=O)N(Cc1ccc(Br)cc1)c1ccccc12 | -1 | . | -6 | -11 | 0 | . | .
CCOC(=O)[C@@]12CN(C(=O)OC(C)(C)C)CC=C1N(Cc1ccc(OC)cc1)C(=O)[C@H]2CC(=O)NCCCOC | 1 | . | 0 | -3 | -1 | . | .

High-throughput results (PubChem)
